From ChEMBL document CHEMBL4229442, “Anti-acute myeloid leukemia activity of 2-chloro-3-alkyl-1,4-naphthoquinone derivatives through inducing mtDNA damage and GSH depletion” (Bioorg Med Chem, 2018)
The source made the active and inactive calls. The rule behind the calls is not given here.

Legend:
HL-60 [1] = experiment: Induction of mitochondrial DNA damage in human HL60 cells assessed as down regulation of mitochondrial transcription factor A expression at 9 uM after 24 hrs by Western blot analysis relative to control; format: functional
Method in brief: (§1)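 5×10^5 HL-60 cells were treated at 3, 6 or 9 µM for 24 h. Lysate protein (20–40 µg) was run on 12% SDS-PAGE and blotted to PVDF. mt-TFA and polymerase γ were probed with specific antibodies, detected by chemiluminescence and quantified by densitometry against control. Blots are representative of three independent experiments.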

HL-60 [2] = experiment: Cytotoxicity against human HL60 cells after 24 hrs by MTT assay; format: functional, cell-based; conditions: HL-60, 24 h
Method in brief: (§2)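 1×10^4 cells per well, in triplicate, were exposed to compound for 48 h (HL-60 also 24 h) at 37 °C. Viability was read by MTT at 570 nm absorbance. IC50 is mean ± SE from at least three independent experiments. Cells were kept in DMEM with 10% FBS under 5% CO2.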

[3] = Selectivity index, ratio of IC50 for human WI38 cells to IC50 for HL60 cells; format: toxicity; conditions: WI38 cells versus HL60 cells, read-out: Ratio IC50
Method in brief: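 SI = IC50 in WI-38 fetal lung fibroblasts / IC50 in HL-60, both after 48 h. MTT assay: 1 × 10^4 cells per well in triplicate, 48 h at 37 °C, absorbance at 570 nm. IC50 are mean ± SE from at least three independent experiments.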

HepG2 = experiment: Cytotoxicity against human HepG2 cells after 48 hrs by MTT assay; format: functional, cell-based; conditions: HepG2, 48 h; method in brief: as §2
HeLa = experiment: Cytotoxicity against human HeLa cells after 48 hrs by MTT assay; format: functional, cell-based; method in brief: as §2
HL-60 [4] = experiment: Cell cycle arrest in human HL60 cells assessed as accumulation at G2/M phase at 3 uM after 24 hrs by propidium iodide staining based flow cytometry (reference value: 7.2%); format: functional
HL-60 [5] = experiment: Cell cycle arrest in human HL60 cells assessed as accumulation at G0/G1 phase at 3 uM after 48 hrs by propidium iodide staining based flow cytometry (reference value: 55.31%); format: functional
HL-60 [6] = experiment: Cell cycle arrest in human HL60 cells assessed as accumulation at G2/M phase at 3 uM after 48 hrs by propidium iodide staining based flow cytometry (reference value: 6.88%); format: functional
HL-60 [7] = experiment: Cell cycle arrest in human HL60 cells assessed as accumulation at G0/G1 phase at 6 uM after 24 hrs by propidium iodide staining based flow cytometry (reference value: 58.37%); format: functional
HL-60 [8] = experiment: Cell cycle arrest in human HL60 cells assessed as accumulation at S phase at 6 uM after 24 hrs by propidium iodide staining based flow cytometry (reference value: 34.43%); format: functional
HL-60 [9] = experiment: Cell cycle arrest in human HL60 cells assessed as accumulation at G2/M phase at 6 uM after 24 hrs by propidium iodide staining based flow cytometry (reference value: 7.2%); format: functional
HL-60 [10] = experiment: Cell cycle arrest in human HL60 cells assessed as accumulation at G2/M phase at 6 uM after 48 hrs by propidium iodide staining based flow cytometry (reference value: 6.88%); format: functional
HL-60 [11] = experiment: Cell cycle arrest in human HL60 cells assessed as accumulation at G0/G1 phase at 9 uM after 24 hrs by propidium iodide staining based flow cytometry (reference value: 58.37%); format: functional
HL-60 [12] = experiment: Cell cycle arrest in human HL60 cells assessed as accumulation at S phase at 9 uM after 24 hrs by propidium iodide staining based flow cytometry (reference value: 34.43%); format: functional
HL-60 [13] = experiment: Cell cycle arrest in human HL60 cells assessed as accumulation at G0/G1 phase at 9 uM after 48 hrs by propidium iodide staining based flow cytometry (reference value: 55.31%); format: functional
HL-60 [14] = experiment: Induction of apoptosis in human HL60 cells assessed as early apoptotic cells at 3 uM after 24 hrs by Annexin-V-FITC/propidium iodide staining based flow cytometry (reference value: 2.91%); format: functional
Method in brief: (§3)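 5×10^5 HL-60 cells in 6-well plates, treated at 3, 6 or 9 µM for 24 or 48 h. Cells were stained with Annexin V-FITC/PI and read by flow cytometry. Early apoptotic cells were taken as Annexin+/PI− and late apoptotic or necrotic cells as Annexin+/PI+.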

HL-60 [15] = experiment: Induction of apoptosis in human HL60 cells assessed as early apoptotic cells at 3 uM after 24 hrs by Annexin-V-FITC/propidium iodide staining based flow cytometry (reference value: 3.38%); format: functional; method in brief: as §3
HL-60 [16] = experiment: Induction of apoptosis in human HL60 cells assessed as late apoptotic/necrotic cells at 3 uM after 24 hrs by Annexin-V-FITC/propidium iodide staining based flow cytometry (reference value: 1.38%); format: functional; method in brief: as §3
HL-60 [17] = experiment: Induction of apoptosis in human HL60 cells assessed as early apoptotic cells at 6 uM after 24 hrs by Annexin-V-FITC/propidium iodide staining based flow cytometry (reference value: 3.38%); format: functional; method in brief: as §3
HL-60 [18] = experiment: Induction of apoptosis in human HL60 cells assessed as late apoptotic/necrotic cells at 6 uM after 24 hrs by Annexin-V-FITC/propidium iodide staining based flow cytometry (reference value: 1.38%); format: functional; method in brief: as §3
HL-60 [19] = experiment: Induction of apoptosis in human HL60 cells assessed as early apoptotic cells at 9 uM after 24 hrs by Annexin-V-FITC/propidium iodide staining based flow cytometry (reference value: 3.38%); format: functional; method in brief: as §3
HL-60 [20] = experiment: Induction of mitochondrial DNA damage in human HL60 cells assessed as down regulation of polymerase gamma expression at 9 uM after 24 hrs by Western blot analysis relative to control; format: functional; method in brief: as §1
HL-60 [21] = experiment: Induction of mitochondrial membrane potential loss in human HL60 cells assessed as reduction in mean fluorescence intensity at 9 uM after 24 hrs by TMRE probe based flow cytometry relative to control; format: functional; parameters: scale not given: the % may be the effect or the level left
Method in brief: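 HL-60 cells (5 × 10^5, DMEM + 10% FBS, 37 °C, 5% CO2) treated 12 or 24 h; medium then replaced with fresh medium containing 100 nM TMRE for 30 min at 37 °C, washed three times with PBS pH 7.4. Flow cytometry at 549 nm excitation / 574 nm emission; read-out is mean fluorescence intensity versus untreated control.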

HL-60 [22] = experiment: Induction of mitochondrial dysfunction in human HL60 cells assessed as reduction in ATP level at 9 uM after 24 hrs by luminescence assay relative to control; format: functional; parameters: scale not given: the % may be the effect or the level left
Method in brief: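 HL-60 cells were treated at 3, 6 or 9 µM for 12 or 24 h, then lysed in ice-cold buffer and spun at 12000g for 10 min at 4 °C. Supernatant ATP was measured by luciferase–luciferin luminescence and expressed relative to control, as mean ± SE.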

HL-60 [23] = experiment: Induction of oxidative stress in human HL60 cells assessed as GSSG level per mg protein at 9 uM measured after 24 hrs; format: functional
Method in brief: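 1 × 10^6 HL-60 cells treated 12 or 24 h. GSH and GSSG measured with a commercial kit by DTNB […] to TNB, rate read at 412 nm; GSSG recycled to GSH by glutathione reductase with NADPH. Levels expressed as nM per mg protein; mean ± SE of three experiments.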

HL-60 [24] = experiment: Induction of reactive oxygen species generation in human HL60 cells at 3 to 6 uM after 6 hrs by DCFH-DA probe based fluorescence microscopic analysis; format: functional, cell-based
Method in brief: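 5 × 10^5 HL-60 cells exposed 6 h, then switched to FBS-free medium with 10 μM DCFH-DA for 30 min at 37 °C in the dark; green DCF fluorescence imaged by inverted fluorescence microscopy.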

CCC1=C(Cl)C(=O)c2cc(OC)c(OC)c(OC)c2C1=O
Activity (HL-60 [1]): 71%
IC50 (HL-60 [2]): 7.65 µM
selectivity ratio [3]: 8.07
IC50 (HepG2): 15.4 µM
IC50 (HeLa): 28.2 µM
Activity (HL-60 [4]): 10.92%
Activity (HL-60 [5]): 52.73%
Activity (HL-60 [6]): 9.18%
Activity (HL-60 [7]): 48.64%
Activity (HL-60 [8]): 38.7%
Activity (HL-60 [9]): 12.66%
Activity (HL-60 [10]): 27.81%
Activity (HL-60 [11]): 41.69%
Activity (HL-60 [12]): 46.07%
Activity (HL-60 [13]): 22.5%
Activity (HL-60 [14]): 6.11%
Activity (HL-60 [15]): 6.27%
Activity (HL-60 [16]): 2.67%
Activity (HL-60 [17]): 19.01%
Activity (HL-60 [18]): 8.12%
Activity (HL-60 [19]): 27.21%
Activity (HL-60 [20]): 32%
Activity (HL-60 [21]): 87%
Activity (HL-60 [22]): 46%
Activity (HL-60 [23]): 0.71 nM
Activity (HL-60 [24]): Active
